From PubChem BioAssay
APP 5UTR inh = APP translation inhibition | inhibition, % at 2 µM | 190,000 compounds, 0.82% hits | AID 1285 | SH-SY5Y APP 5'UTR-luciferase reporter, luminescence;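 active = inhibition above a set limit, derived from the sample mean plus 3 SD, cut at about 45% in these data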
FLuc inhib CS = counter-screen for luciferase assay inhibitors: firefly luciferase inhibition; P08659; ATPLite firefly luciferase biochemical luminescence, 10 min; inhibition, % at 10 µM; 200,000 compounds, 1.5% hits; AID 1006;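 active = inhibition above about 50% when tested at 10 µM, limit read from the data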
Target sequence (P08659 whole entry, looked up): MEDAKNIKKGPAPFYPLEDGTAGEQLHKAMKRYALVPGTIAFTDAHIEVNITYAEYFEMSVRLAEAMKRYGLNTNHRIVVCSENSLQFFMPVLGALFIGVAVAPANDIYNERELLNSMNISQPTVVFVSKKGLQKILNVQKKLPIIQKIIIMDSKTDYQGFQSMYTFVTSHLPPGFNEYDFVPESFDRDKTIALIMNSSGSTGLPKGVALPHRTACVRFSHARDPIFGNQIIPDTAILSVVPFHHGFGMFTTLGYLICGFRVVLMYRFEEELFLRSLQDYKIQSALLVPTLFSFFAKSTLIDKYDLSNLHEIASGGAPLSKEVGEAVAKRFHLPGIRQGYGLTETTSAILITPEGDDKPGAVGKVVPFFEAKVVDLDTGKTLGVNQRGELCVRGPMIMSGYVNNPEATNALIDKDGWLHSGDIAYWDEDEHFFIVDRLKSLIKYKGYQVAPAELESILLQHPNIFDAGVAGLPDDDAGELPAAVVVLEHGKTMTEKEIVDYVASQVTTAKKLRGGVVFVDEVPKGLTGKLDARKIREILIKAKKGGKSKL
APP 5'UTR act = APP 5'UTR luciferase reporter activation; SH-SY5Y APP 5'UTR luciferase reporter, luminescence; zero percent = DMSO vehicle wells; 190,000 compounds, 1% hits; activation, % at 2 µM;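 active = activation above a set limit, based on mean plus 3 SD of controls, cut at about 140% in these data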
NF-kB neuron act = compounds increasing NF-kB expression in human neuronal cells | NF-kB reporter expression; active compounds read high | 190,000 compounds, 1.6% hits | fold change at 12.5 µM; in the data active = fold change above about 3.3
STAT1 activator = STAT1 signaling activation; NIH 3T3 STAT1-luciferase reporter, IFN-gamma, luminescence; 100% = IFN-gamma alone, no compound; activation (% of control), % at 5.5 µM; 200,000 compounds, 2.6% hits;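 active = activation above the screen-wide mean activation plus 3 SD, cut at about 130% in these data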;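 also: raw ratio to IFN-gamma control signal so 100% means no change and 0% no light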
FLuc stim CS = affects firefly luciferase, flagging false hits in luciferase stimulation screens; P08659; ATPlite luciferase biochemical, luminescence, 10 min; 0 = ATP-free wells, 1 = DMSO control; activation factor at 10 µM; 200,000 tested, under 10 active;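 active = luciferase activation factor, scaled between plate controls, of at least 2 with compound at 10 µM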
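System: cell-free luciferase reagent; medium: PBS as buffer for the ATP substrate; doses: test compounds dosed from 2 mM stocks in 100% DMSO; incubation: 10 min, room temperature; measured by: luminescence from luciferase reaction; read-out: luciferase activation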
An asterisk follows results filed as active; · = no result given. Rows were chosen to be rich in hits. Some 4.8% of all compounds tested hit in one or more screens of this group.

SMILES	APP 5UTR inh	FLuc inhib CS	APP 5'UTR act	NF-kB neuron act	STAT1 activator	FLuc stim CS
O=c1sc(Nc2ccccc2)nc2ccsc12	-66	2	66	2.5	137*	1
CC(=O)c1sc(NC(=O)c2ccc(C(C)(C)C)cc2)nc1C	-73	30	73	2.8	130*	0.7
CCOc1ccccc1NC(=O)C(=O)N/N=C/c1cc(Br)ccc1O	59*	-4	-59	0.75	103	1
CS(=O)(=O)c1nc(-c2ccc(F)cc2)cc(C(F)(F)F)n1	30	-10	-30	1.2	58	1.1
Cc1ccc(CC2CC(=O)N(Cc3ccco3)C2=O)cc1 (configuration not stated)	-106	-7	106	4.3*	142*	1.1
N/C(=N\OC(=O)c1ccc(Cl)cc1)c1ccccn1	-185	97*	185*	3.5*	97	0
COc1cccc(/C=N/Nc2ncnc3c2ncn3Cc2ccccc2)c1O	88*	-5	-88	0.76	110	1.1
Clc1ccccc1-c1nnc(-c2ccccc2Cl)o1	-114	41	114	3.4*	122	0.6
CN(C)c1ccc(NC(=O)c2ccc3nsnc3c2)cc1	-18	37	18	2.6	144*	0.6
CC(On1c(-c2ccccc2)nc2ccc(Cl)cc21)C(=O)O (configuration not stated)	-12	4	12	1.5	98	1
Nc1nc(Nc2ccccc2)nc(N2CCOCC2)c1[N+](=O)[O-]	58*	-3	-58	0.94	105	1
Oc1ccc(Cl)cc1C=Nc1ccccc1Br	-19	-4	19	1.2	95	1
COc1c(F)c(F)c(C(=O)Nc2ccc(N3CCN(C(C)=O)CC3)c(Cl)c2)c(F)c1F	-6	-2	6	0.52	93	1
Oc1c(N=NC(=S)Nc2ccccc2F)c2ccccc2n1Cc1ccccc1Cl	17	0	-17	0.79	121	1
CCN(CC)C(=O)Oc1ccc2c(=O)c(-c3ccc(OC)cc3)coc2c1	-74	1	74	1.8	144*	1
COc1ccc(Nc2nc(C)c(-c3ccccc3)s2)cc1	-82	12	82	2.5	156*	0.9
Nc1nn2cc(-c3ccccc3)nc2c2ccccc12	-198	85*	198*	0.97	143*	0.2
CCN(CC)c1ccc(/C=N/NC(=O)c2cnccn2)cc1	74*	66*	-74	2.6	132*	0.3
COc1ccc(N(C(C)C(=O)Nc2cccnc2)S(C)(=O)=O)cc1 (configuration not stated)	5	-11	-5	1	130*	1.1
CCC(C)(C)n1nnnc1C(c1ccc(C)cc1)N1CCN(Cc2ccc3c(c2)OCO3)CC1 (configuration not stated)	-10	-11	10	0.87	90	1.1
COC(=O)c1ccc2nc(Nc3nc4c(F)cc(F)cc4s3)sc2c1	4	7	-4	1.3	38	0.9
Fc1ccccc1-c1nc(-c2ccccc2)no1	-157	60*	157*	6.5*	130*	0.4
COc1ccc(-c2cc(C(=O)O)c3ccccc3n2)c(OC)c1	8	0	-8	1.2	98	1
CCCC(=O)NC(=S)c1c(C)n(C)n(-c2ccccc2)c1=O	1	-4	-1	0.99	69	1
Cc1nc2cc(NCc3nc4ccccc4n3Cc3ccccc3)ccc2n1C	-131	87*	131	0.55	135*	0.1
SMILES	APP 5UTR inh	FLuc inhib CS	APP 5'UTR act	NF-kB neuron act	STAT1 activator	FLuc stim CS
Cc1cc(N2CCOCC2)ccc1/C=C1\SC(=O)N(C(C)C)C1=O	-16	36	16	0.71	120	0.6
Cc1ccc(SCCC(=O)Nc2cccnc2)cc1	-26	-4	25	1.2	99	1
Cc1ccc(C(C(=O)NC(C)(C)C)N(Cc2cccnc2)C(=O)C(=O)NC2CCCCC2)o1 (configuration not stated)	-43	-3	43	1.2	103	1
Cc1cnc(C(=O)Nc2ccc(N3CCCCC3)cc2)cn1	-142	55*	142*	2.8	135*	0.5
O=C(NN=C1CCCC1)c1n[nH]c2c1CCCC2	92*	45	-92	3.2	104	0.6
Nc1cccc(C(=O)OCC(=O)Nc2cccc3c2C(=O)c2ccccc2C3=O)c1	10	-6	-10	1.1	100	1.1
CC(=O)N1CCN(S(=O)(=O)c2cccc(C(=O)Nc3nccs3)c2)CC1	9	-4	-9	1.2	131*	1
COc1cccc(CNC(=O)CCC2CCCN(Cc3cc4ccccc4o3)C2)c1 (configuration not stated)	15	-4	-15	1.3	97	1
COC(=O)c1ccc(NC(=O)Cc2ccc(C)cc2)cc1	-21	-5	21	1.2	101	1
S=C1NCCOCCNC(=S)NCCOCCOCCOCCN1	5	-7	-5	0.86	87	1.1
COCCCN1CN=C(Nc2nc3ccccc3o2)NC1	-35	4	35	1.3	118	1
O=C(N/N=C/c1ccc[nH]1)c1ccccc1O	-40	62*	40	1.3	93	0.4
CCOC(=O)c1c(C)n(C)c2ccc(OC)c([N+](=O)[O-])c12	0	-2	0	1.2	110	1
Cc1cc(-c2nnc(CCC(=O)N3CCN(Cc4cccc(F)c4)CC3)o2)c(C)o1	-12	0	12	1.3	107	1
CC(=O)c1ccc(OC(=O)C2c3ccccc3Oc3ccccc32)cc1	4	-6	-4	0.92	99	1.1
Cc1nc(Sc2nnnn2C)c2c3c(sc2n1)CCC3	6	-9	-7	12*	86	1.1
CCOc1cccc2c1OC(c1cc(OC)c(OC)c(OC)c1)N1N=C(c3ccc(C)o3)CC21 (configuration not stated)	-137	52*	137*	0.82	89	0.5
COc1cccc(-n2c(N)c(-c3nc4ccccc4[nH]3)sc2=S)c1	-6	-1	6	1.1	105	1
CN(C)/C=N/C(=S)Nc1ccc(Br)cc1F	-6	7	6	2.2	130*	0.9
O=C(Nc1ccc2sccc2c1)c1cccc(N2C(=O)CCC2=O)c1	-13	20	13	1.9	140*	0.8
CC(=O)Nc1cccc(C(=O)N/N=C/c2ccc(F)cc2)c1	-50	36	50	1.1	128	0.6
O=C(N1CCN(c2ccccn2)CC1)N1c2ccccc2Sc2ccccc21	94*	-1	-94	2.7	105	1
COCCNC(=O)C(C(=O)c1ccc(F)cc1)n1cc(C)ccc1=O (configuration not stated)	-15	-5	15	1.4	100	1.1
Cc1cc(C)nc(CCNC(=O)c2cc(COc3ccc(F)cc3F)on2)n1	-6	-5	7	·	94	1.1
Cc1cc(C2=NNC(=NC3CC3)SC2)c(C)n1Cc1ccco1	47*	96*	-47	0.36	53	0
